In ChEMBL document CHEMBL3120154, “2-[N-Alkyl(R-phenyl)-aminomethyl]-3-phenyl-7-trifluoromethylquinoxalines as anticancer agents inhibitors of folate enzymes” (Eur J Med Chem, 2014):

Legend:
[1] = tested on: LOX IMVI; assay: Cytotoxicity against human LOXIMVI cells at 10^-4 M after 48 hrs by SRB assay; assay type: functional; details: read-out: GI
Summary of the method: (§1)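 Run in the NCI 60-cell-line screen after a three-line prescreen. Cells got a 48 h drug exposure; viability/growth was estimated with the sulforhodamine B protein assay. Growth inhibition (I%) was recorded at 100, 10, 1, 0.1 and 0.01 micromolar. Percent growth is relative to untreated control cells, and negative values indicate cell kill.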

[2] = Cytotoxicity against human Hs578T cells at 10^-4 M after 48 hrs by SRB assay; assay type: functional; details: Hs-578T, read-out: GI
Summary of the method: (§2)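 Run by NCI on its 60-line human tumor cell panel, after a three-cell-line prescreen. Cells were exposed to drug for 48 h over a 5-log range: 100, 10, 1, 0.1 and 0.01 micromolar. Growth was estimated by sulforhodamine B (SRB) protein staining. Percent growth inhibition (I%) was recorded at each concentration relative to untreated control cells.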

[3] = tested on: T47D; assay: Cytotoxicity against human T47D cells at 10^-4 M after 48 hrs by SRB assay; assay type: functional; details: read-out: GI
Summary of the method: (§3)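 Second-stage screen in the 60-cell-line human tumor panel at NCI, over a 5-log range (100, 10, 1, 0.1, 0.01 micromolar). Cells were exposed to drug for 48 h and growth was estimated with a sulforhodamine B protein stain. The value is percent growth inhibition at each concentration.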

[4] = tested on: SF-295; assay: Cytotoxicity against human SF295 cells at 10^-4 M after 48 hrs by SRB assay; assay type: functional; details: SF-295, 48 h, read-out: GI; summary of the method: as §3
[5] = tested on: NCI-H460; assay: Cytotoxicity against human NCI-H460 cells at 10^-4 M after 48 hrs by SRB assay; assay type: functional; details: NCI-H460, 48 h, read-out: GI; summary of the method: as §1
[6] = tested on: 786-0; assay: Cytotoxicity against human 786-0 cells at 10^-5 M after 48 hrs by SRB assay; assay type: functional; details: 786-0, 48 h, read-out: GI; summary of the method: as §2
[7] = tested on: RXF 393; assay: Cytotoxicity against human RXF393 cells at 10^-4 M after 48 hrs by SRB assay; assay type: functional; details: RXF 393, 48 h, read-out: GI; summary of the method: as §3
[8] = tested on: SK-MEL-2; assay: Cytotoxicity against human SK-MEL-2 cells at 10^-4 M after 48 hrs by SRB assay; assay type: functional; details: SK-MEL-2, 48 h, read-out: GI; summary of the method: as §3
[9] = tested on: TK-10; assay: Cytotoxicity against human TK10 cells at 10^-5 M after 48 hrs by SRB assay; assay type: functional; details: TK-10, 48 h, read-out: GI
[10] = Cytotoxicity against human OVCAR5 cells at 10^-4 M after 48 hrs by SRB assay; assay type: functional; details: OVCAR-5, 48 h, read-out: GI; summary of the method: as §3
[11] = tested on: SF-539; assay: Cytotoxicity against human SF539 cells at 10^-4 M after 48 hrs by SRB assay; assay type: functional; details: SF-539, 48 h, read-out: GI; summary of the method: as §3
[12] = tested on: SNB-19; assay: Cytotoxicity against human SNB19 cells at 10^-4 M after 48 hrs by SRB assay; assay type: functional; details: SNB-19, 48 h, read-out: GI; summary of the method: as §3
[13] = tested on: KM12; assay: Cytotoxicity against human KM12 cells at 10^-4 M after 48 hrs by SRB assay; assay type: functional; details: KM12, 48 h, read-out: GI; summary of the method: as §1
[14] = tested on: ACHN; assay: Cytotoxicity against human ACHN cells at 10^-4 M after 48 hrs by SRB assay; assay type: functional; details: read-out: GI; summary of the method: as §2
[15] = tested on: SF-268; assay: Cytotoxicity against human SF268 cells assessed as cell growth at 10^-4 M after 48 hrs by alamar blue assay relative to untreated control; assay type: functional; details: SF-268, 48 h, read-out: Activity
Summary of the method: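 Three-cell-line prescreen at NCI. Each line was seeded and pre-incubated, then given a single concentration (10^-4 or 10^-5 M) and incubated for 48 h. The end-point was alamar blue. The value is percent growth of treated cells versus untreated control cells, with negative numbers indicating cell kill.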

[16] = tested on: MOLT-4; assay: Cytotoxicity against human MOLT4 cells at 10^-4 M after 48 hrs by SRB assay; assay type: functional; details: MOLT-4, 48 h, read-out: GI; summary of the method: as §1
[17] = tested on: MCF7; assay: Cytotoxicity against human MCF7 cells at 10^-5 M after 48 hrs by SRB assay; assay type: functional; details: MCF7, 48 h, read-out: GI; summary of the method: as §1
[18] = tested on: OVCAR-3; assay: Cytotoxicity against human OVCAR3 cells at 10^-4 M after 48 hrs by SRB assay; assay type: functional; details: OVCAR-3, 48 h, read-out: GI; summary of the method: as §1
[19] = tested on: SN12C; assay: Cytotoxicity against human SN12C cells at 10^-4 M after 48 hrs by SRB assay; assay type: functional; details: read-out: GI; summary of the method: as §3
[20] = molecular target: T1, Dihydrofolate reductase (Homo sapiens, UniProt P00374); assay: Competitive inhibition of human dihydrofolate reductase by spectrophotometry
T1 sequence (P00374 whole entry): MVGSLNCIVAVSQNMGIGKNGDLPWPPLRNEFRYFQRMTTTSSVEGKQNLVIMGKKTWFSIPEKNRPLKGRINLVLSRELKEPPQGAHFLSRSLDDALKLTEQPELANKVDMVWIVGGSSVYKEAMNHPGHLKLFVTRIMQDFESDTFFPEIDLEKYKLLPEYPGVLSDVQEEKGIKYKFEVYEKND

[21] = tested on: HOP-62; assay: Cytotoxicity against human HOP62 cells at 10^-4 M after 48 hrs by SRB assay; assay type: functional; details: HOP-62, 48 h, read-out: GI; summary of the method: as §2
[22] = tested on: HCC 2998; assay: Cytotoxicity against human HCC2998 cells at 10^-4 M after 48 hrs by SRB assay; assay type: functional; details: HCC 2998, 48 h, read-out: GI; summary of the method: as §2
[23] = tested on: NCI-H522; assay: Cytotoxicity against human NCI-H522 cells at 10^-4 M after 48 hrs by SRB assay; assay type: functional; details: NCI-H522, 48 h, read-out: GI; summary of the method: as §1
[24] = Cytotoxicity against human OVCAR4 cells at 10^-4 M after 48 hrs by SRB assay; assay type: functional; details: OVCAR-4, 48 h, read-out: GI; summary of the method: as §3
[25] = tested on: CAKI-1; assay: Cytotoxicity against human Caki1 cells at 10^-4 M after 48 hrs by SRB assay; assay type: functional; details: CAKI-1, 48 h, read-out: GI; summary of the method: as §2
[26] = tested on: TK-10; assay: Cytotoxicity against human TK10 cells at 10^-4 M after 48 hrs by SRB assay; assay type: functional; details: TK-10, 48 h, read-out: GI; summary of the method: as §3
[27] = tested on: HOP-92; assay: Cytotoxicity against human HOP92 cells at 10^-4 M after 48 hrs by SRB assay; assay type: functional; details: HOP-92, 48 h, read-out: GI; summary of the method: as §2
[28] = tested on: HL-60(TB); assay: Cytotoxicity against human HL-60(TB) cells at 10^-4 M after 48 hrs by SRB assay; assay type: functional; details: HL-60, 48 h, read-out: GI
Summary of the method: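 NCI 60-human-tumour-cell-line screen run over a 5-log dose range (100, 10, 1, 0.1 and 0.01 µM). Cells were exposed to drug for 48 h. Growth was estimated by sulforhodamine B protein staining. Values are percent growth inhibition at each concentration, relative to untreated control cells.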

[29] = tested on: 786-0; assay: Cytotoxicity against human 786-0 cells at 10^-4 M after 48 hrs by SRB assay; assay type: functional; details: 786-0, 48 h, read-out: GI; summary of the method: as §2
[30] = tested on: HT-29; assay: Cytotoxicity against human HT-29 cells at 10^-4 M after 48 hrs by SRB assay; assay type: functional; details: HT-29, 48 h, read-out: GI; summary of the method: as §2
[31] = tested on: NCI-H226; assay: Cytotoxicity against human NCI-H226 cells at 10^-4 M after 48 hrs by SRB assay; assay type: functional; details: NCI-H226, 48 h, read-out: GI; summary of the method: as §1
[32] = tested on: CCRF-CEM; assay: Cytotoxicity against human CCRF-CEM cells at 10^-4 M after 48 hrs by SRB assay; assay type: functional; details: read-out: GI; summary of the method: as §2

CCN(Cc1nc2cc(C(F)(F)F)ccc2nc1-c1ccccc1)c1ccc(OC)c(OC)c1
inhibition of growth at 100 µM [1]: 200% | inhibition of growth at 100 µM [2]: 162% | inhibition of growth at 100 µM [3]: 120% | inhibition of growth at 100 µM [4]: 181% | inhibition of growth at 100 µM [5]: 97% | inhibition of growth at 10 µM [6]: 15% | inhibition of growth at 100 µM [7]: 179% | inhibition of growth at 100 µM [8]: 172% | inhibition of growth at 10 µM [9]: < 40% | inhibition of growth at 100 µM [10]: 152% | inhibition of growth at 100 µM [11]: 176% | inhibition of growth at 100 µM [12]: 148% | inhibition of growth at 100 µM [13]: 153% | inhibition of growth at 100 µM [14]: 142% | growth at 100 µM [15]: 0% | inhibition of growth at 100 µM [16]: 122% | inhibition of growth at 10 µM [17]: 25% | inhibition of growth at 100 µM [18]: 194% | inhibition of growth at 100 µM [19]: 189% | Ki [20]: 4 µM | inhibition of growth at 100 µM [21]: 195% | inhibition of growth at 100 µM [22]: 174% | inhibition of growth at 100 µM [23]: 164% | inhibition of growth at 100 µM [24]: 76% | inhibition of growth at 100 µM [25]: 117% | inhibition of growth at 100 µM [26]: 109% | inhibition of growth at 100 µM [27]: 184% | inhibition of growth at 100 µM [28]: 153% | inhibition of growth at 100 µM [29]: 191% | inhibition of growth at 100 µM [30]: 97% | inhibition of growth at 100 µM [31]: 179% | inhibition of growth at 100 µM [32]: 146%
